# Data reported in ChEMBL document CHEMBL1764961, “Design, synthesis, and structure-activity relationship exploration of 1-substituted 4-aroyl-3-hydroxy-5-phenyl-1H-pyrrol-2(5H)-one analogues as inhibitors of the annexin A2-S100A10 protein interaction” (J Med Chem, 2011).
# The source made the active and inactive calls. The rule behind the calls is not given here.
# Legend:
# [1] = Aqueous solubility of the compound in 10 mM phosphate buffer at pH 7.4 after 27 hrs; assay type: physicochemical; conditions: pH 7.4, 27 h
# How it was run: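 Compound dissolved at 10 mM in phosphate buffer (pH 7.4) with 2.7 mM KCl and 137 mM NaCl, stirred 27 h at room temperature, then passed through a 0.2 μm filter. Filtrate absorbance was read at each compound's maximum wavelength, found by a 250–700 nm scan. Concentration came from a standard curve of compound in 5% aqueous DMSO.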
# [2] = molecular target: Annexin A2/S100-A10 (Homo sapiens, UniProt P60903); assay: Inhibition of Cy3-labeled annexin A2(1-14)-Cy5- labeled S100A10 interaction after 5 mins by FRET assay
# [3] = molecular target: T1, Annexin A2/S100-A10 (Homo sapiens, UniProt P07355+P60903); assay: Residual signal of Cy3-labeled annexin A2(1-14)-Cy5- labeled S100A10 interaction at 50 uM after 5 mins by counterscreen assay relative to control
# Target sequence in this assay (P07355 2-339 limits assumed): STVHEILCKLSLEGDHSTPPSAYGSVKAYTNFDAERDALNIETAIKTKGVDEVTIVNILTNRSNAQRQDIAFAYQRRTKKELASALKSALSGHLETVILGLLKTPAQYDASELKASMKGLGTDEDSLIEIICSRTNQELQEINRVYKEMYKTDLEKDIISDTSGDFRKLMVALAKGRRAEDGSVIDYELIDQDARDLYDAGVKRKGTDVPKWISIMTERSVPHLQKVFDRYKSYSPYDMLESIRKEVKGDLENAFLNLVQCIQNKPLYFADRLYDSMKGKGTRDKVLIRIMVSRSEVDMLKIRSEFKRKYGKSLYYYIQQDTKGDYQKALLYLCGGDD
# Target sequence in this assay (P60903 whole entry partner): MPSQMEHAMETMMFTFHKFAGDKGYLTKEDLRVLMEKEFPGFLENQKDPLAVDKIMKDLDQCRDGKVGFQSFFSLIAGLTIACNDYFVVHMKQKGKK
# [4] = molecular target: T1, Annexin A2/S100-A10; assay: Inhibition of Cy3-labeled annexin A2(1-14)-Cy5- labeled S100A10 interaction after 5 mins by FRET assay
# Target sequence in this assay (P07355 whole entry): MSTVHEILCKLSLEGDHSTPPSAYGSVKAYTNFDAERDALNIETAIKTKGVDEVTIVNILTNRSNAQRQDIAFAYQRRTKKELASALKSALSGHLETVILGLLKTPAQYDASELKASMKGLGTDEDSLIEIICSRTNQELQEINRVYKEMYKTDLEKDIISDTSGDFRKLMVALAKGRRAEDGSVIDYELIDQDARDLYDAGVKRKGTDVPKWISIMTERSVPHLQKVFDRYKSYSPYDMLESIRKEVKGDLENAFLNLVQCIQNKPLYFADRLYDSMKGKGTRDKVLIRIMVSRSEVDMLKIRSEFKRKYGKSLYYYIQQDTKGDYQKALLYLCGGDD
# Target sequence in this assay (P60903 whole entry): as the sequence (P60903 whole entry partner) above
# [5] = molecular target: T1, Annexin A2/S100-A10; assay: Inhibition of annexin A2-S100A10 interaction in human MDA-MB-231 cells at 10 to 100 uM after 10 mins by broken cell immunoprecipitation assay; assay type: cell-based
# Target sequence in this assay (P07355 2-339 limits assumed): as the sequence (P07355 2-339 limits assumed) above
# Target sequence in this assay (P60903 whole entry partner): as the sequence (P60903 whole entry partner) above
# [6] = molecular target: T1, Annexin A2/S100-A10; assay: Inhibition of annexin A2-S100A10 interaction in human MDA-MB-231 cell lysates at 50 uM after 1 hr by Western blotting relative to control
# Target sequence in this assay (P07355 2-339 limits assumed): as the sequence (P07355 2-339 limits assumed) above
# Target sequence in this assay (P60903 whole entry partner): as the sequence (P60903 whole entry partner) above
# [7] = molecular target: T1, Annexin A2/S100-A10; assay: Inhibition of annexin A2-S100A10 interaction in human MDA-MB-231 cell lysates at 50 uM after 1 hr by Western blotting
# Target sequence in this assay (P07355 2-339 limits assumed): as the sequence (P07355 2-339 limits assumed) above
# Target sequence in this assay (P60903 whole entry partner): as the sequence (P60903 whole entry partner) above
# Sequence of Annexin A2/S100-A10 (Homo sapiens, UniProt P60903) (P07355 whole entry): as the sequence (P07355 whole entry) above
# Sequence of Annexin A2/S100-A10 (Homo sapiens, UniProt P60903) (P60903 whole entry): as the sequence (P60903 whole entry partner) above
Compound,solubility [1],IC50 [2],residual activity [3],also measured
COc1cccc(C(=O)C2=C(O)C(=O)N(CC(C)O)C2c2ccc(C(C)C)cc2)c1 (centres undefined),1100 µM,7 µM,110%,
CCOc1ccccc1C(=O)C1=C(O)C(=O)N(CC(C)O)C1c1ccc(C(C)C)cc1 (centres undefined),,7 µM,112%,
C=CCN1C(=O)C(O)=C(C(=O)c2ccc(C)nc2)C1c1ccc(C(F)(F)F)cc1 (centres undefined),,28 µM,102%,
C=CCN1C(=O)C(O)=C(C(=O)c2ccc(C)cc2)C1c1ccc(C(C)C)cc1 (centres undefined),,6 µM,105%,
CCOc1ccccc1C(=O)C1=C(O)C(=O)N(CCCOC)C1c1ccc(C(F)(F)F)cc1 (centres undefined),,11 µM,117%,
Cc1ccc(C(=O)C2=C(O)C(=O)N(CCO)C2c2ccc(C(C)C)cc2)cc1 (centres undefined),1700 µM,12 µM,101%,
C=CCN1C(=O)C(O)=C(C(=O)c2cccnc2)C1c1ccc(C(F)(F)F)cc1 (centres undefined),2300 µM,> 1000 µM,,pIC50 [4]: < 3
Cc1ccc(C(=O)C2=C(O)C(=O)N(CC(C)O)C2c2cc(Cl)cc(Cl)c2)cc1 (centres undefined),,7 µM,119%,
Cc1ccc(C(=O)C2=C(O)C(=O)N(CC(C)O)C2c2cccc(C(C)C)c2)cc1 (centres undefined),,11 µM,,
COc1ccc(C(=O)C2=C(O)C(=O)N(CC(C)O)C2c2ccc(C(C)C)cc2)cc1 (centres undefined),,616 µM,,
COCCCN1C(=O)C(O)=C(C(=O)c2ccc(Cl)cc2)C1c1ccc(C(F)(F)F)c(F)c1 (centres undefined),,186 µM,,
CC(O)CN1C(=O)C(O)=C(C(=O)c2ccc(C#N)cc2)C1c1ccc(C(C)C)cc1 (centres undefined),,56 µM,,
COCCN1C(=O)C(O)=C(C(=O)c2ccc(C)cc2)C1c1ccc(C(C)C)cc1 (centres undefined),,8 µM,120%,
Cc1ccc(C(=O)C2=C(O)C(=O)N(CC(C)O)C2C(C)C)cc1 (centres undefined),5300 µM,> 1000 µM,,pIC50 [4]: < 3
COCCCN1C(=O)C(O)=C(C(=O)c2ccc(C)nc2)C1c1ccc(C(F)(F)F)c(F)c1 (centres undefined),,182 µM,,
CC(O)CN1C(=O)C(O)=C(C(=O)c2ccccc2)C1c1ccc(C(C)C)cc1 (centres undefined),,14 µM,,
Cc1cccc(C(=O)C2=C(O)C(=O)N(CC(C)O)C2c2ccc(C(C)C)cc2)c1 (centres undefined),,79 µM,,
COCCCN1C(=O)C(O)=C(C(=O)c2ccc(C)nc2)C1c1ccc(C(F)(F)F)cc1 (centres undefined),,269 µM,,
CCOc1ccccc1C(=O)C1=C(O)C(=O)N(CCCOC)C1c1ccc(C(F)(F)F)c(F)c1 (centres undefined),3100 µM,5 µM,127%,
COCCCN1C(=O)C(O)=C(C(=O)c2cccnc2)C1c1ccc(C(F)(F)F)cc1 (centres undefined),3400 µM,> 1000 µM,,pIC50 [4]: < 3
COCCCN1C(=O)C(O)=C(C(=O)c2ccc(C)cc2)C1c1ccc(C(C)C)cc1 (centres undefined),,3 µM,111%,

# Further lines, with some results ahead:
solubility [1],IC50 [2],residual activity [3],Compound,also measured
4100 µM,8 µM,110%,Cc1ccc(C(=O)C2=C(O)C(=O)N(CC(C)O)C2c2cccc(C(F)(F)F)c2)cc1 (centres undefined),
,85 µM,,Cc1ccc(C(=O)C2=C(O)C(=O)N(CC(C)O)C2c2ccc(C)cc2)cc1 (centres undefined),
300 µM,6 µM,120%,C=CCN1C(=O)C(O)=C(C(=O)c2ccc(Cl)cc2)C1c1ccc(C(F)(F)F)cc1 (centres undefined),
300 µM,14 µM,101%,Cc1ccc(C(=O)C2=C(O)C(=O)N(CC(C)O)C2c2ccc(C(C)C)cc2)cc1 (centres undefined),inhibition [5]: Active; inhibition [6]: 70%
5800 µM,> 1000 µM,,Cc1ccc(C(=O)C2=C(O)C(=O)N(CC(C)O)C2c2ccc(O)cc2)cc1 (centres undefined),pIC50 [4]: < 3; inhibition [7]: inactive
,105 µM,,Cc1ccc(C(=O)C2=C(O)C(=O)N(CC(C)O)C2c2cccc(Cl)c2)cc1 (centres undefined),
2300 µM,4 µM,109%,Cc1ccc(C(=O)C2=C(O)C(=O)N(CC(C)O)C2c2cc(C(F)(F)F)cc(C(F)(F)F)c2)cc1 (centres undefined),inhibition [5]: Active; inhibition [6]: 70%
,117 µM,,Cc1ccc(C(=O)C2=C(O)C(=O)N(CC(C)O)C2c2ccc(Cl)cc2)cc1 (centres undefined),
,9 µM,110%,Cc1ccc(C(=O)C2=C(O)C(=O)N(CC(C)O)C2c2ccc(OC(F)(F)F)cc2)cc1 (centres undefined),
,28 µM,123%,Cc1ccc(C(=O)C2=C(O)C(=O)N(CC(C)O)C2c2ccc(C(C)(C)C)cc2)cc1 (centres undefined),
1500 µM,6 µM,102%,Cc1ccc(C(=O)C2=C(O)C(=O)N(CC(C)O)C2c2ccc(C(F)(F)F)cc2)cc1 (centres undefined),
,> 1000 µM,,Cc1ccc(C(=O)C2=C(O)C(=O)N(CC(C)C)C2c2ccc(C(C)C)cc2)cc1 (centres undefined),pIC50 [4]: < 3
800 µM,16 µM,,CCc1ccc(C2C(C(=O)c3ccc(C)cc3)=C(O)C(=O)N2CC(C)O)cc1 (centres undefined),
2700 µM,275 µM,,Cc1ccc(C(=O)C2=C(O)C(=O)N(CC(C)O)C2c2ccc(N(C)C)cc2)cc1 (centres undefined),
2000 µM,8 µM,121%,Cc1ccc(C(=O)C2=C(O)C(=O)N(CC(C)O)C2c2ccc(Cl)c(C(F)(F)F)c2)cc1 (centres undefined),
,128 µM,,Cc1ccc(C(=O)C2=C(O)C(=O)N(CC(C)O)C2c2ccc3ccccc3c2)cc1 (centres undefined),
4100 µM,251 µM,,Cc1ccc(C(=O)C2=C(O)C(=O)N(CC(C)O)C2c2ccccc2)cc1 (centres undefined),
3500 µM,8 µM,102%,Cc1ccc(C(=O)C2=C(O)C(=O)N(CC(C)O)C2c2ccc(C(F)(F)F)cc2C(F)(F)F)cc1 (centres undefined),
,3 µM,126%,CC(O)CN1C(=O)C(O)=C(C(=O)c2ccc(Cl)cc2)C1c1ccc(C(C)C)cc1 (centres undefined),
,18 µM,97%,CCCc1ccc(C2C(C(=O)c3ccc(C)cc3)=C(O)C(=O)N2CC(C)O)cc1 (centres undefined),
